Measured values: ChEMBL document CHEMBL3259739, “Synthesis and structure-activity relationship of trisubstituted thiazoles as Cdc7 kinase inhibitors” (Eur J Med Chem, 2014)

How the values were obtained:
[1] = target: Insulin-like growth factor 1 receptor (Homo sapiens) (UniProt P08069); experiment: Inhibition of IGF1R (unknown origin) at 1 uM relative to control; values are per cent of control
[2] = target: Phosphatidylinositol 4,5-bisphosphate 3-kinase catalytic subunit alpha isoform (Homo sapiens) (UniProt P42336); experiment: Inhibition of PIK3CA (unknown origin) at 1 uM relative to control; conditions: values are per cent of control
Outline: (§1)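 KinomeSCAN competitive binding panel of 100 kinases; compounds tested at 1 µM in duplicate; read-out is percent […] control.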

[3] = target: MAP kinase-interacting serine/threonine-protein kinase 1 (Homo sapiens) (UniProt Q9BUB5); experiment: Inhibition of MKNK1 (unknown origin) at 1 uM relative to control; values are per cent of control
[4] = Intrinsic clearance in human liver microsomes at 1 uM after 30 mins by reverse phase HPLC analysis in presence of NADPH; type: ADME; conditions: read-out: CLH
Outline: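 Reactions were stopped with MeCN after 0 or 30 min. Samples were analysed by reverse-phase HPLC–tandem MS to give intrinsic clearance (µl/min/mg).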

[5] = target: Receptor-type tyrosine-protein kinase FLT3 (Homo sapiens) (UniProt P36888); experiment: Inhibition of FLT3 (unknown origin) at 1 uM relative to control; values are per cent of control
[6] = target: 5'-AMP-activated protein kinase catalytic subunit alpha-1 (Homo sapiens) (UniProt Q13131); experiment: Inhibition of AMPKalpha1 (unknown origin) at 1 uM relative to control; values are per cent of control
[7] = target: Angiopoietin-1 receptor (Homo sapiens) (UniProt Q02763); experiment: Inhibition of TIE2 (unknown origin) at 1 uM relative to control; conditions: values are per cent of control
Outline: as §1

[8] = target: Serine/threonine-protein kinase Nek6 (Homo sapiens) (UniProt Q9HC98); experiment: Inhibition of NEK6 (unknown origin) at 1 uM relative to control; values are per cent of control
[9] = target: T1, cGMP-dependent protein kinase 1 (Homo sapiens) (UniProt Q13976); experiment: Inhibition of PRKG1 (unknown origin) at 1 uM relative to control; conditions: values are per cent of control
T1 sequence (whole entry): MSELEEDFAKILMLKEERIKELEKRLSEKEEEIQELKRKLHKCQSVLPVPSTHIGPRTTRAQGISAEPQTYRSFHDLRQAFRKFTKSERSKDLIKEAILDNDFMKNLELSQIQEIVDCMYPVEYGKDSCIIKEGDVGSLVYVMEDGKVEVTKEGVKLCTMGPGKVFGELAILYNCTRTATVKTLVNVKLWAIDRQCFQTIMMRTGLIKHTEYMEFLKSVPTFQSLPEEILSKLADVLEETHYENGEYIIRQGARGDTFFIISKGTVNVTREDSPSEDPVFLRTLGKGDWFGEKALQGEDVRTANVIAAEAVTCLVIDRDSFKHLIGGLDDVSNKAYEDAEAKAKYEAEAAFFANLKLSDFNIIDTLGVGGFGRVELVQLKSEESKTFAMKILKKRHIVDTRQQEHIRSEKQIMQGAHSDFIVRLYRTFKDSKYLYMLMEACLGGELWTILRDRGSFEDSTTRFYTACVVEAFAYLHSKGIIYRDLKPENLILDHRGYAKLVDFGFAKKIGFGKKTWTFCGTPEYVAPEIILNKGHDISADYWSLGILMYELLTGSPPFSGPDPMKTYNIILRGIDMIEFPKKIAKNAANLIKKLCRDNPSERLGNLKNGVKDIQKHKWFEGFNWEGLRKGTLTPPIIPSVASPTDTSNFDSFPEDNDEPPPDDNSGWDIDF

[10] = target: Cyclin-dependent kinase 2/cyclin E1 (Homo sapiens, UniProt P24941); experiment: Inhibition of CDK2/Cyclin-E (unknown origin) using maltose binding protein as substrate by HTRF assay; type: protein-complex assay
[11] = target: T2, Serine/threonine-protein kinase PLK4 (Homo sapiens) (UniProt O00444); experiment: Inhibition of PLK4 (unknown origin) at 1 uM relative to control; conditions: values are per cent of control
T2 sequence (whole entry): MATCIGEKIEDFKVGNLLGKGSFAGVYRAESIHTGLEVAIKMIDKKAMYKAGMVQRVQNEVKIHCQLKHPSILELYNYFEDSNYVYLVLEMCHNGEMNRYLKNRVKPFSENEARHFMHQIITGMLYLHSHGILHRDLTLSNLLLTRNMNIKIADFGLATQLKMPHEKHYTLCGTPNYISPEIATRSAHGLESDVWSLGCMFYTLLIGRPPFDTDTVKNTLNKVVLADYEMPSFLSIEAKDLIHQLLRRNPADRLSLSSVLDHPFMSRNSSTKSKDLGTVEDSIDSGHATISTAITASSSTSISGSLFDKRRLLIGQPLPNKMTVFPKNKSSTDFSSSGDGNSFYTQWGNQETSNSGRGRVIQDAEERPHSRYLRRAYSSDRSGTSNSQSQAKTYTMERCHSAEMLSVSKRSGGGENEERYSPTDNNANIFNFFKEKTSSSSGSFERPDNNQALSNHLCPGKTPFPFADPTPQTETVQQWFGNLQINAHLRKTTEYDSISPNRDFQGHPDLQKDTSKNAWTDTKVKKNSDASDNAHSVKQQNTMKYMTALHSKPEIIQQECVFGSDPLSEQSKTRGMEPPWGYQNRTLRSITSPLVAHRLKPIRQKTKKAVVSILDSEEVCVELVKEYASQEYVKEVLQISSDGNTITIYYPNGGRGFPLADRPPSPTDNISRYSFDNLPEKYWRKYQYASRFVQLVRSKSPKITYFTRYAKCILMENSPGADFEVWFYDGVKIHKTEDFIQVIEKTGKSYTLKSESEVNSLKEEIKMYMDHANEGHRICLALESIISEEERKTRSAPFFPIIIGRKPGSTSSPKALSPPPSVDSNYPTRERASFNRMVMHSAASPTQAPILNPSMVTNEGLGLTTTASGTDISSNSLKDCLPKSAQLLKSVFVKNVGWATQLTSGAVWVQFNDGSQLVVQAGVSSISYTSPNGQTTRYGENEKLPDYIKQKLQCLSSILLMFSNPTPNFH
Outline: as §1

[12] = target: Serine/threonine-protein kinase PAK 2 (Homo sapiens) (UniProt Q13177); experiment: Inhibition of PAK2 (unknown origin) at 1 uM relative to control; conditions: values are per cent of control
Outline: as §1

[13] = target: Serine/threonine-protein kinase PLK1 (Homo sapiens) (UniProt P53350); experiment: Inhibition of PLK1 (unknown origin) at 1 uM relative to control; conditions: values are per cent of control
Outline: as §1

[14] = target: Cyclin-dependent kinase 8 (Homo sapiens) (UniProt P49336); experiment: Inhibition of CDK8 (unknown origin) at 1 uM relative to control; values are per cent of control
[15] = target: Mitogen-activated protein kinase kinase kinase 9 (Homo sapiens) (UniProt P80192); experiment: Inhibition of MLK1 (unknown origin) at 1 uM relative to control; values are per cent of control
[16] = target: Wee1-like protein kinase (Homo sapiens) (UniProt P30291); experiment: Inhibition of WEE1 (unknown origin) at 1 uM relative to control; conditions: values are per cent of control
Outline: as §1

Chain of Cyclin-dependent kinase 8 (Homo sapiens) (P49336 whole entry): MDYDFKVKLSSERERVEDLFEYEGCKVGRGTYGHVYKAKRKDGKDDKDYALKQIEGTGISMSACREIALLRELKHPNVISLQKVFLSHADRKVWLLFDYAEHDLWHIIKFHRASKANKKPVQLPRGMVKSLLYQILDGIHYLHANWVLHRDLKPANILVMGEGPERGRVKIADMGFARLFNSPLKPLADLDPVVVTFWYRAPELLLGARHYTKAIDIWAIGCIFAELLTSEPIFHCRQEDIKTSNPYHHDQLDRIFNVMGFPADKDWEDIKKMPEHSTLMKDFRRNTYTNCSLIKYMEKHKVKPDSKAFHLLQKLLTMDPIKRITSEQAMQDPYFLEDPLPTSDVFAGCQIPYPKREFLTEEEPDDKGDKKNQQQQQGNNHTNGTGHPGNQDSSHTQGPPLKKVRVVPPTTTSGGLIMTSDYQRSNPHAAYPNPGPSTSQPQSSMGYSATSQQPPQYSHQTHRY
Chain of 5'-AMP-activated protein kinase catalytic subunit alpha-1 (Homo sapiens) (Q13131 whole entry, looked up): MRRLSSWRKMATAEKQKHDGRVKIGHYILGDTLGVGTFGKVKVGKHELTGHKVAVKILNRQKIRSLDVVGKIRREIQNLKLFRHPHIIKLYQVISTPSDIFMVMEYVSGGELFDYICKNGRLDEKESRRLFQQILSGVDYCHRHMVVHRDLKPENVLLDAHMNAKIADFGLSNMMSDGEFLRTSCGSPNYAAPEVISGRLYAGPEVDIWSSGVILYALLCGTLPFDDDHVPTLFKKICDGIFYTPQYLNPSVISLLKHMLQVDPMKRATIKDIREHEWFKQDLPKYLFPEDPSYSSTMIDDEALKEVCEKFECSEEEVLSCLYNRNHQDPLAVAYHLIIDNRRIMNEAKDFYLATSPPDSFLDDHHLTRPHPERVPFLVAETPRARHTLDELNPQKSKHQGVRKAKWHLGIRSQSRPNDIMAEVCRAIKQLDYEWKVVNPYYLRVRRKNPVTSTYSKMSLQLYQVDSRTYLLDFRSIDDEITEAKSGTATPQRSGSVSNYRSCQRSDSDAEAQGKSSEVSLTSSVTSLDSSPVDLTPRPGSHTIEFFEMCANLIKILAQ
Chain of Mitogen-activated protein kinase kinase kinase 9 (Homo sapiens) (P80192 whole entry, looked up): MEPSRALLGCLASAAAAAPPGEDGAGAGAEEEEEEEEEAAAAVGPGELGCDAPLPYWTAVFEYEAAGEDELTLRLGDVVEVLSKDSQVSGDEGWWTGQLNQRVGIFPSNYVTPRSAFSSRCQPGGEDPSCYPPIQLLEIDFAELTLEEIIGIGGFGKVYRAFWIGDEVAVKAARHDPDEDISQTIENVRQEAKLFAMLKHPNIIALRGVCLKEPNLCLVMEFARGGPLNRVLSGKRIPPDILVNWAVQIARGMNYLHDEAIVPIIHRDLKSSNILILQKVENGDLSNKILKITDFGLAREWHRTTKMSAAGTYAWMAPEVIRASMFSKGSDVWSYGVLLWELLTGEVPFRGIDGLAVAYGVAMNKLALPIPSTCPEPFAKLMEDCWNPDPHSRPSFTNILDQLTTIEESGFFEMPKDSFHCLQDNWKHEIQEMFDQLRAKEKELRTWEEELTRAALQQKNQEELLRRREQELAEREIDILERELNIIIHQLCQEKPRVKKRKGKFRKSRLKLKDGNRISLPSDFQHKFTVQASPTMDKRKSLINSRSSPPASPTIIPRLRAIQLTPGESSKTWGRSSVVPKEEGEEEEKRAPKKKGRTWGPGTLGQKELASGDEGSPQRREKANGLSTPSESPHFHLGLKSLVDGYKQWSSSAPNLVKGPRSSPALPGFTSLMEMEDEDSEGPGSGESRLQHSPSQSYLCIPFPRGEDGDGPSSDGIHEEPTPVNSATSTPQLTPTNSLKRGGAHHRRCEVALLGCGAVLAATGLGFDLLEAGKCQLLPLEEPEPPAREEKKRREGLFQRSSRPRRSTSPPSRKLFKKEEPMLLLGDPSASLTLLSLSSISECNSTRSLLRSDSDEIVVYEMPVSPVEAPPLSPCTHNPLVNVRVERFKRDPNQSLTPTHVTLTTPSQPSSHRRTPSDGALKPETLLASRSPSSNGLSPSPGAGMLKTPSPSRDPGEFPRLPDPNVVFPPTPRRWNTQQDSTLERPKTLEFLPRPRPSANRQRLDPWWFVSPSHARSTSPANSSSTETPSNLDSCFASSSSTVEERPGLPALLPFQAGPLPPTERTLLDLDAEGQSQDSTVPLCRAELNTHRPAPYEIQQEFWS
Chain of MAP kinase-interacting serine/threonine-protein kinase 1 (Homo sapiens) (Q9BUB5 whole entry, looked up): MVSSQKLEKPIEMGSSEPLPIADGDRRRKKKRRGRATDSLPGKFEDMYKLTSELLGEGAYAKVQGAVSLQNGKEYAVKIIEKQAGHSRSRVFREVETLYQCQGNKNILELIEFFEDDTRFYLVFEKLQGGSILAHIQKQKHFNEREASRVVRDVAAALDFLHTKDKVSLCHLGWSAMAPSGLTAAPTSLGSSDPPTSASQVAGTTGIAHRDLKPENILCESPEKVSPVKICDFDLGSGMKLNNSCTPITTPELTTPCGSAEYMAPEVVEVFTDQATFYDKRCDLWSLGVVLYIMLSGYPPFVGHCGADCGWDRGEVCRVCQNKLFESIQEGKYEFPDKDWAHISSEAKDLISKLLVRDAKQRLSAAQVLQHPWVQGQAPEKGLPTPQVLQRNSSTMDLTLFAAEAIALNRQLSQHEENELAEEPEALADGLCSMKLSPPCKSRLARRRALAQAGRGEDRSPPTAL
Chain of Phosphatidylinositol 4,5-bisphosphate 3-kinase catalytic subunit alpha isoform (Homo sapiens) (P42336 whole entry, canonical isoform): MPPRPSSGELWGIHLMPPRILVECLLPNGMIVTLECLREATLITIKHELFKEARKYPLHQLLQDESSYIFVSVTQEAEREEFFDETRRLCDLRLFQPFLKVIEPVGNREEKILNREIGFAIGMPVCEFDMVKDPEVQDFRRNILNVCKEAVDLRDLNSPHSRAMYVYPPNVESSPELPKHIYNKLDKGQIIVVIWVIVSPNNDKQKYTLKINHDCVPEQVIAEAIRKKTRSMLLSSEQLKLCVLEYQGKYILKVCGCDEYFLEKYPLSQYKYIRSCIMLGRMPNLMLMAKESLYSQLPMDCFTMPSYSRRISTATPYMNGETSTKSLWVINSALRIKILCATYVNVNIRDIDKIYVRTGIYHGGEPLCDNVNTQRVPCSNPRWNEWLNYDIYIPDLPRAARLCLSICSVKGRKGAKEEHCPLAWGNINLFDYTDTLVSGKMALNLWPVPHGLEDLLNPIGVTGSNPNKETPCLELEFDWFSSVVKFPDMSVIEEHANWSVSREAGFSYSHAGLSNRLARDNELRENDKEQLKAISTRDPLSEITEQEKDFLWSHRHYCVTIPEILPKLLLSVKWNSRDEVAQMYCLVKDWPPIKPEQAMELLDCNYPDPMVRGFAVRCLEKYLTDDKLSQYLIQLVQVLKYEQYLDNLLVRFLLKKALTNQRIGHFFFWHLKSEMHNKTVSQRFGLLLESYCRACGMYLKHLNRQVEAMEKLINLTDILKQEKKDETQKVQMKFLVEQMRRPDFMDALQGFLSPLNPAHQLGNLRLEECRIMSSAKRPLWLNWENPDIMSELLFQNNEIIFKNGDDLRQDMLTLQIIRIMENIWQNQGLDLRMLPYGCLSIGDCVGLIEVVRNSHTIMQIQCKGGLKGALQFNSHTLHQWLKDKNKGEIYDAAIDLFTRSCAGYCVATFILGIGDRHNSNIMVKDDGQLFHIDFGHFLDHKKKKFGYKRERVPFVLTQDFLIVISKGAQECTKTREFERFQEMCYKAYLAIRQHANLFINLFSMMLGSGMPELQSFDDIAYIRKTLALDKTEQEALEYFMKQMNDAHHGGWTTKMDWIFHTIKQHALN
Chain of Angiopoietin-1 receptor (Homo sapiens) (Q02763 whole entry): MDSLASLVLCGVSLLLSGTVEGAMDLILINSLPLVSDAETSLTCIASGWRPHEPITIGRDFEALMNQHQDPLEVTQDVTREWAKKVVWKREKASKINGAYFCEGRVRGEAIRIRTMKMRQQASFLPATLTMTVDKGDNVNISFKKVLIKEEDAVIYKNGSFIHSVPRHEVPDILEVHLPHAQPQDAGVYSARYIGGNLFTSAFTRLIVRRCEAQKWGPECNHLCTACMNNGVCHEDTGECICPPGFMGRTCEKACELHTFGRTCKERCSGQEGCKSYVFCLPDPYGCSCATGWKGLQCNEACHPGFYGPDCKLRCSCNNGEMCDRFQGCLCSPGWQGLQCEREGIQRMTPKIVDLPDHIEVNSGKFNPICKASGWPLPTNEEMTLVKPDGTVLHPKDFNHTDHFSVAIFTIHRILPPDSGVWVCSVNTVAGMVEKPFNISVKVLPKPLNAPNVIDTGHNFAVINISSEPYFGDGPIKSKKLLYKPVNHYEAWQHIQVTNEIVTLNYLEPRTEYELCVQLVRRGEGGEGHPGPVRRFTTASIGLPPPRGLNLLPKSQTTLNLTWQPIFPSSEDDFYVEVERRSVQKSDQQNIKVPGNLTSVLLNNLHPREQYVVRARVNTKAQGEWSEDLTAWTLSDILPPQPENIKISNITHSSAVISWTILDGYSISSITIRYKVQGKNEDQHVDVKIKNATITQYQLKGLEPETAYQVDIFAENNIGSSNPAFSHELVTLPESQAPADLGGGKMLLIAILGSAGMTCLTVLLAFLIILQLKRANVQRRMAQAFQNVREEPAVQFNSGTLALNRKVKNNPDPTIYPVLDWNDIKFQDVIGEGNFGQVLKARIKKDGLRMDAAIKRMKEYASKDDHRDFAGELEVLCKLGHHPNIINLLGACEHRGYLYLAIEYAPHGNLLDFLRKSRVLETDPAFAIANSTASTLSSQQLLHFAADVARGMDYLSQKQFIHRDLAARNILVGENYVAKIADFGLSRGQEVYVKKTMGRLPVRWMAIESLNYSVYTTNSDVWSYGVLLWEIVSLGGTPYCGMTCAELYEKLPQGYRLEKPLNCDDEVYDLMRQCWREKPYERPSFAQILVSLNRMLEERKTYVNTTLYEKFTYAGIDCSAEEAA

residual activity [1] [%] | residual binding, % of control [2] [%] | residual activity [3] [%] | microsomal CLint at 1 µM [4] [µL/min/mg] | residual activity [5] [%] | residual activity [6] [%] | residual binding, % of control [7] [%] | residual activity [8] [%] | residual binding, % of control [9] [%] | IC50 [10] [µM] | residual binding, % of control [11] [%] | residual binding, % of control [12] [%] | residual binding, % of control [13] [%] | residual activity [14] [%] | residual activity [15] [%] | residual binding, % of control [16] [%] | SMILES
85 | 100 | 100 | 17 | 87 | 68 | 67 | 65 | 75 | > 125 | 100 | 99 | 100 | 82 | 90 | 73 | CCOC(=O)c1sc(-c2ccncc2)nc1O
76 | 83 | 55 | 43 | 100 | 76 | 99 | 85 | 51 | 10.6 | 100 | 89 | 88 | 84 | 94 | 94 | COc1ccc(-c2nc(-c3ccnc(N)n3)sc2C(N)=O)c(Cl)c1

SMILES | residual activity [1] [%] | residual binding, % of control [2] [%] | residual activity [3] [%] | microsomal CLint at 1 µM [4] [µL/min/mg] | residual activity [5] [%] | residual activity [6] [%] | residual binding, % of control [7] [%] | residual activity [8] [%] | residual binding, % of control [9] [%] | IC50 [10] [µM] | residual binding, % of control [11] [%] | residual binding, % of control [12] [%] | residual binding, % of control [13] [%] | residual activity [14] [%] | residual activity [15] [%] | residual binding, % of control [16] [%]
NC(=O)c1sc(-c2ccnc(N)n2)nc1-c1ccc(Cl)cc1Cl | 94 | 78 | 84 | 19 | 66 | 100 | 82 | 81 | 88 | 1.82 | 92 | 100 | 100 | 97 | 99 | 74
